Where two headings read alike, the source gives them in different places.
Legend:
[1] = system: PAK4, p-PAK4, cyclin D1, p-PAK2 in MiaPaCa-2 cells; experiment: Western blot of PAK4 and related signaling; type: cell-based, human
In short: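 MiaPaCa-2 cells (1×10^6 per 100 mm dish, ~50% confluent) were exposed to test compound for 72 hrs. Protein was extracted and western blotted, and blots were probed for p-PAK4 and p-PAK2 with β-actin as the loading control. Blots are representative of two independent experiments.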

[2] = system: PARP cleavage in MiaPaCa-2 cells; experiment: Western blot for PARP cleavage; type: cell-based, human; conditions: 72 hrs
In short: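 1×10^6 MiaPaCa-2 cells were grown overnight in 100 mm dishes to ~50% confluence. They were exposed to the indicated test compound concentrations for 72 hrs. Protein was extracted, separated by SDS-PAGE and western blotted with a PARP antibody, using β-actin as the loading control.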

[3] = system: p-PAK4 and group I PAKs in DU-145 prostate cancer cell line; experiment: PAK isoform phosphorylation in DU-145 cells; type: cell-based; conditions: sub-IC50 amount
[4] = target: PAK4-vimentin interaction (Homo sapiens, UniProt O96013); experiment: Co-immunoprecipitation of PAK4 and vimentin; type: cell-based; conditions: vs control treatment
PAK4-vimentin interaction, sequence (O96013 whole entry): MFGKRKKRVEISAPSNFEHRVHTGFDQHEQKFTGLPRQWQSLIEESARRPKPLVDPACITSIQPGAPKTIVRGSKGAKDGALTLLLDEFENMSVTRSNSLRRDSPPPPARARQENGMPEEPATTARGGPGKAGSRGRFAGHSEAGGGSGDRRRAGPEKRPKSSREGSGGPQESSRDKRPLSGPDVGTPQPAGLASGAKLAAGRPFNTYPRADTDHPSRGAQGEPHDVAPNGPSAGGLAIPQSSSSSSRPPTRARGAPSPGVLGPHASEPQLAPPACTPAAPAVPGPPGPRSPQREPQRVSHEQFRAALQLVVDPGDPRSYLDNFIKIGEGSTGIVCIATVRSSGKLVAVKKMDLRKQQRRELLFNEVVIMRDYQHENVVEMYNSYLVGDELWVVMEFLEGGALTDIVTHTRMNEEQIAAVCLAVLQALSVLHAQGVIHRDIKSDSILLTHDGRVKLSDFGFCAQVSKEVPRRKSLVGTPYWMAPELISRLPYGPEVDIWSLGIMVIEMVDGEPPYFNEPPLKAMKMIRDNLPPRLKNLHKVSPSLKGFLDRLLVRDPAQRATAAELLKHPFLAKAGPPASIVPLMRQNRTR
In short: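 Lysates (200 micro gram protein) from control or test-compound-treated cells were immunoprecipitated with PAK4 or vimentin antibodies. The immunoprecipitates were resolved on a 10% gel, western blotted and probed with anti-PAK4 or anti-vimentin antibodies, with loading and internal controls. Two independent experiments were run.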

MiaPaCa-2 cells [5] = experiment: MTT isobologram synergy analysis; type: cell-based, human; conditions: MiaPaCa-2, KPT-9274 (60, 120 or 180 nM) with oxaliplatin (2, 4 or 8 μM), 72 hrs
In short: (§1)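 Cells at 5,000 per well in 96-well plates were treated after 24 hrs with test compound (60, 120 or 180 nM), a chemotherapy partner, or both for 72 hrs. The MTT read-out used 5 mg/mL reagent for 2 hrs, formazan dissolved in DMSO and absorbance at 595 nm. Mean absorbance went into isobologram analysis, and the combination index was calculated.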

L3.6pl cells [6] = experiment: MTT isobologram synergy analysis; type: cell-based; conditions: 72 hrs
In short: as §1

MiaPaCa-2 cells [7] = experiment: Annexin V FITC apoptosis, combination treatment; type: cell-based, human; conditions: MiaPaCa-2, combination with gemcitabine or oxaliplatin, 96 hrs
In short: (§2)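 Human PDAC cells plated at 50,000 per well in six-well plates. After 24 hrs, exposed for 96 hrs to test compound, gemcitabine, oxaliplatin, or test compound plus either drug. Cells trypsinized; equal numbers stained with Annexin V FITC and propidium iodide per kit protocol. Analysed by flow cytometry.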

L3.6pl cells [8] = experiment: Annexin V FITC apoptosis, combination treatment; type: cell-based; conditions: combination with gemcitabine or oxaliplatin, 96 hrs
In short: as §2

MiaPaCa-2 cells [9] = experiment: Clonogenic assay, combination treatment; type: cell-based, human; conditions: MiaPaCa-2, combination with gemcitabine or oxaliplatin
In short: (§3)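 Cells were seeded at 50,000 per well in six-well plates and allowed to attach for 24 hrs. They were then exposed for 72 hrs to test compound, gemcitabine, oxaliplatin or a combination. Afterwards, 1,000 cells per condition were re-seeded in 100 mm dishes and grown. Colonies were stained, counted and photographed.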

L3.6pl cells [10] = experiment: Clonogenic assay, combination treatment; type: cell-based; conditions: combination with gemcitabine or oxaliplatin
In short: as §3

L3.6pl PDAC tumors = experiment: L3.6pl subcutaneous xenograft; type: in vivo
In short: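 Four-week-old female ICR-SCID mice: 10 per group were trocared bilaterally s.c. with ~50 mg L3.6pl tumor fragments, then randomised. Treatment was diluent or test compound 140 mg/kg i.v., 5 times per week for 4 weeks. At day 21 the control arm got 140 mg/kg i.v. once daily, 5 days a week, for one more week. Tumor weight, body weight and side effects were tracked; excised tumors were H&E stained.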

AsPC-1 tumors = experiment: AsPC-1 subcutaneous xenograft; type: in vivo, ICR-SCID mice; conditions: KPT-9274 single agent, p < 0.05
[11] = system: CD44+/CD133+/EpCAM+ MiaPaCa-2 CSC tumors; experiment: MiaPaCa-2 CSC subcutaneous xenograft; type: in vivo, ICR-SCID mice
In short: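 CD44+/CD133+/EpCAM+ MiaPaCa-2 cells, isolated by FACS, were kept in serum-free sphere medium (1:1 DMEM/F-12K with B27 and N2). 1×10^6 cells were implanted subcutaneously on both flanks of 4-week-old female ICR-SCID mice. Growth was confirmed in one mouse after 2–3 weeks. Tumor-bearing mice were then randomized into 2 groups of 6: vehicle control or treatment.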

Tolerability in mice = type: in vivo; conditions: 200 mg/kg daily administered either intravenously or orally
multi-drug transporters [12] = experiment: Multi-drug transporter substrate status; type: in vitro ADME; conditions: data not shown
[13] = clinical trial NCT00932126; cited from earlier work
multi-drug transporters [14] = conditions: cited from earlier work
PAK4 = PAK4 (Homo sapiens, UniProt O96013); conditions: cited from earlier work
PAK4, sequence (O96013 whole entry): as above

[15] = 140 mg/kg IV, 5 days per week, SCID mice

## Nc1ccc(/C=C/C(=O)NCc2cc3cc(-c4ccc(C(=O)N5CCC(F)(F)CC5)cc4)cc(-c4ccc(F)cc4)c3o2)cn1 [KPT-9274]
[1]
  p-PAK2 level (western blot): without effecting
  p-PAK4 level (western blot): reduced
[2]
  PARP cleavage (western blot): significant PARP cleavage
[3]
  p-PAK4 versus group I PAKs: selective inhibition of p-PAK4 sparing other group I PAKs
[4]
  PAK4-vimentin interaction (co-immunoprecipitation): disruption of PAK4-vimentin interaction
MiaPaCa-2 cells [5]
  combination index (CI): < 1
L3.6pl cells [6]; KPT-9274 (60, 120 or 180 nM) with gemcitabine (10, 20 or 40 nM)
  combination index (CI): < 1
L3.6pl cells [6]; KPT-9274 (60, 120 or 180 nM) with oxaliplatin (2, 4 or 8 μM)
  combination index (CI): < 1
MiaPaCa-2 cells [7]
  apoptosis, combination vs either single agent alone: statistically significant enhancement in apoptosis
L3.6pl cells [8]
  apoptosis, combination vs either single agent alone: statistically significant enhancement in apoptosis
MiaPaCa-2 cells [9]
  colony formation, combination vs single agents alone: inhibition of colony formation
L3.6pl cells [10]
  colony formation, combination vs single agents alone: inhibition of colony formation
L3.6pl PDAC tumors; 140 mg/kg IV per day from day 21, 3 doses
  effect on large established tumors (control group, mean tumor 1500 mg): regress large established tumors
L3.6pl PDAC tumors; [15]
  anti-tumor activity on L3.6pl tumors: completely eliminated
  outward signs of toxicity, body weight loss: did not see any outward signs of toxicity, body weight loss
AsPC-1 tumors
  tumor growth, AsPC-1 xenograft: statistically significant inhibition of tumor growth
[11]; 140 mg/kg once daily i.v.
  suppression of CSC tumors: almost complete suppression of CSC tumors
Tolerability in mice
  tolerability in mice: well tolerated
multi-drug transporters [12]
  substrate of the multi-drug transporters: not a substrate of the multi-drug transporters

## Cc1nc(Nc2n[nH]c3c2CN(C(=O)N[C@H](CN(C)C)c2ccccc2)C3(C)C)c2sccc2n1 [PF-03758309]
[13]
  human bioavailability: < 1%
multi-drug transporters [14]
  substrate of the multi-drug transporters: substrate of the multi-drug transporters

## Nc1ccn([C@@H]2O[C@H](CO)[C@@H](O)C2(F)F)c(=O)n1 [gemcitabine, reference compound]
[11]; 50 mg/kg i.p.
  response of CSC tumors: do not respond

## COc1nc(NCCc2c[nH]c3ccccc23)nc(Nc2ccc3[nH]ncc3c2)n1 [KY-04031]
PAK4
  binding affinity towards PAK4: very low binding affinity
